# Reference: ChEMBL document CHEMBL1157708, “Design, synthesis and primary activity assay of bi- or tri-peptide analogues with the scaffold l-arginine as amino-peptidase N/CD13 inhibitors” (Bioorg Med Chem, 2010)
# Where a SMILES comes first, the peptide text is derived from it. [ ]: non-standard residue; d: D form. The star is where a group is joined. Arg(NO2) = N=C(NCCC[C@H](N)C(=O)O)N[N+](=O)[O-]; Boc = CC(C)(C)OC(=O)*; Bz = O=C(c1ccccc1)*; NHOH = ON*
# What was measured:
# [1] = molecular target: 72 kDa type IV collagenase (Homo sapiens, UniProt P08253); experiment: Inhibition of MMP2 by spectrophotometry
# 72 kDa type IV collagenase, sequence (P08253 whole entry): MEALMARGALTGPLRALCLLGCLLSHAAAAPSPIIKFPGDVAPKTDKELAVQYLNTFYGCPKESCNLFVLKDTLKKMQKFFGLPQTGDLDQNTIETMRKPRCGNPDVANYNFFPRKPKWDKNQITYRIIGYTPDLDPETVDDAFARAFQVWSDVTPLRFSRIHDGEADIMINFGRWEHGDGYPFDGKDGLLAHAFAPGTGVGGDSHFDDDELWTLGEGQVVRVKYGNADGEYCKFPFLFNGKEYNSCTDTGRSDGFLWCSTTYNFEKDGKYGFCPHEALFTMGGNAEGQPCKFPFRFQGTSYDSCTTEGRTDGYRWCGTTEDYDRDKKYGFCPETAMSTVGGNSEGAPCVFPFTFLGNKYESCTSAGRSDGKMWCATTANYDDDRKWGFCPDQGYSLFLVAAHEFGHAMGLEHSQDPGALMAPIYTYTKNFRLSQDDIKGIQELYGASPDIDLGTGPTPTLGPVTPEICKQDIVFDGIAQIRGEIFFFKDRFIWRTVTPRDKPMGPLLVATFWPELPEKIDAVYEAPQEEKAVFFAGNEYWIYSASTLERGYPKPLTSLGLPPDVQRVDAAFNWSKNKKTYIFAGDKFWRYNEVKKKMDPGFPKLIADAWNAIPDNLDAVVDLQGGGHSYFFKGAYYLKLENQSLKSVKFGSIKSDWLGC
# Method in brief: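 Gelatinase A (MMP-2) with an in-house synthesized substrate and inhibitor, all in 50 mmol/L sodium borate pH 8.5, incubated 30 min at 37 °C. 0.03% TNBS then added and incubated a further 20 min. Absorbance read at 450 nm.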
# Aminopeptidase N = molecular target: T1, Aminopeptidase N (Sus scrofa, UniProt P15145); experiment: Inhibition of APN from pig kidney microsomes by spectrophotometry; format: tissue-based
# T1 sequence (P15145 whole entry): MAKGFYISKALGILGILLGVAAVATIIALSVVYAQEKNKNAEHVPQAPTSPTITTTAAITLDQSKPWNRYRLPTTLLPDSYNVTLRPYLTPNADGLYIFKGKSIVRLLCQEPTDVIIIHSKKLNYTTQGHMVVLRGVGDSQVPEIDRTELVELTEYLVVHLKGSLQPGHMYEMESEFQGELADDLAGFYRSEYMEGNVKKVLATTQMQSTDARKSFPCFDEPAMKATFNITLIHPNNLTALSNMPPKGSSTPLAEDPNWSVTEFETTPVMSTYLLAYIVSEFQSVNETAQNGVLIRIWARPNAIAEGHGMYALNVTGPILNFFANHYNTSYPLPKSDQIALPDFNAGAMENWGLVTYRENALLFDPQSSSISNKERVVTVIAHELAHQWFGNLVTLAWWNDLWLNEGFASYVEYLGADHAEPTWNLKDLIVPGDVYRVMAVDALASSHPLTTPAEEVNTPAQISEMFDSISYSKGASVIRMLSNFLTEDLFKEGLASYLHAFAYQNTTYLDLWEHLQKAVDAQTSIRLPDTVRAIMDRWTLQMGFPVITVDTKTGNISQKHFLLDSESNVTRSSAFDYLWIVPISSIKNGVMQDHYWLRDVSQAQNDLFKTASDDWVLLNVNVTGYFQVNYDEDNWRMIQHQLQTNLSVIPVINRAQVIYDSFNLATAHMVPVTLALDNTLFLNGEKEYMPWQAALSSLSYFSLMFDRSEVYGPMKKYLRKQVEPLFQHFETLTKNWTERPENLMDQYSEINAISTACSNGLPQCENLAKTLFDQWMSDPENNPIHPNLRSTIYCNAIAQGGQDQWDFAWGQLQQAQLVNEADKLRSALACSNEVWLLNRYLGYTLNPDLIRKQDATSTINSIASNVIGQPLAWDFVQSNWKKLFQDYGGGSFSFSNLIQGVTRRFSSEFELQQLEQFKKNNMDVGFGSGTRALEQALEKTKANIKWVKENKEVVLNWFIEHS
SMILES,IC50 [1] [µM],IC50 (Aminopeptidase N) [µM]
N=C(NCCC[C@H](NC(=O)[C@@H]1CCCN1C(=O)[C@@H]1CCCN1)C(=O)NO)N[N+](=O)[O-] (H-Pro-Pro-[Arg(NO2)]-{NHOH}),8610,65.2
CC(C)C[C@H](NC(=O)[C@@H](N)Cc1ccccc1)C(=O)N[C@@H](CCCNC(=N)N[N+](=O)[O-])C(=O)NO (H-Phe-Leu-[Arg(NO2)]-{NHOH}),514,–
CC(C)(C)OC(=O)N1CCC[C@H]1C(=O)N[C@@H](Cc1ccccc1)C(=O)N[C@@H](CCCNC(=N)N[N+](=O)[O-])C(=O)NO (Boc-Pro-Phe-[Arg(NO2)]-{NHOH}),7900,1340
CC(C)C[C@H](NC(=O)[C@@H](O)[C@H](N)Cc1ccccc1)C(=O)O [UBENIMEX],253,–
NC(=N[N+](=O)[O-])NCCC[C@H](NC(=O)[C@H](Cc1ccccc1)NC(=O)[C@@H]1CCCN1)C(=O)NO (H-Pro-Phe-[Arg(NO2)]-{NHOH}),8050,364
N=C(NCCC[C@H](NC(=O)[C@H](Cc1ccccc1)NC(=O)c1ccc(Cl)cc1Cl)C(=O)NO)N[N+](=O)[O-],8140,4.3
CC(C)C[C@H](NC(=O)c1ccccc1Cl)C(=O)N[C@@H](CCCNC(N)=N[N+](=O)[O-])C(=O)NO,630,4.8
N=C(NCCC[C@H](NC(=O)[C@H](Cc1ccccc1)NC(=O)c1ccccc1)C(=O)NO)N[N+](=O)[O-] (Bz-Phe-[Arg(NO2)]-{NHOH}),1650,4.2
CC(C)C[C@H](N)C(=O)N[C@@H](CCCNC(=N)N[N+](=O)[O-])C(=O)NO,5310,–
CC(C)C[C@H](NC(=O)c1ccc(Cl)cc1Cl)C(=O)N[C@@H](CCCNC(N)=N[N+](=O)[O-])C(=O)NO,1540,7.2
CC(C)C[C@H](NC(=O)OC(C)(C)C)C(=O)N[C@@H](CCCNC(N)=N[N+](=O)[O-])C(=O)NO,5680,334
COc1ccc(C(=O)N[C@@H](C)C(=O)N[C@@H](CCCNC(N)=N[N+](=O)[O-])C(=O)NO)cc1,8970,16.3
CC(C)[C@H](NC(=O)[C@@H](N)Cc1ccccc1)C(=O)N[C@@H](CCCNC(N)=N[N+](=O)[O-])C(=O)NO (H-Phe-Val-[Arg(NO2)]-{NHOH}),3160,98.6
CC(C)C[C@H](NC(=O)OC(C)(C)C)C(=O)NCC(=O)N[C@@H](CCCNC(N)=N[N+](=O)[O-])C(=O)NO (Boc-Leu-Gly-[Arg(NO2)]-{NHOH}),2980,25.2
C[C@H](NC(=O)c1ccc(Cl)cc1Cl)C(=O)N[C@@H](CCCNC(N)=N[N+](=O)[O-])C(=O)NO,1760,31.4
CC(C)(C)OC(=O)N1CCC[C@H]1C(=O)N1CCC[C@H]1C(=O)N[C@@H](CCCNC(=N)N[N+](=O)[O-])C(=O)NO (Boc-Pro-Pro-[Arg(NO2)]-{NHOH}),8360,42.1
CC(C)[C@H](NC(=O)c1ccccc1I)C(=O)N[C@@H](CCCNC(N)=N[N+](=O)[O-])C(=O)NO,1780,6.7
CC(C)[C@H](NC(=O)OC(C)(C)C)C(=O)N[C@@H](CCCNC(N)=N[N+](=O)[O-])C(=O)NO (Boc-Val-[Arg(NO2)]-{NHOH}),3460,201
CC(C)C[C@H](NC(=O)[C@H](Cc1ccccc1)NC(=O)OC(C)(C)C)C(=O)N[C@@H](CCCNC(=N)N[N+](=O)[O-])C(=O)NO (Boc-Phe-Leu-[Arg(NO2)]-{NHOH}),407,8.4
CC(C)C[C@H](N)C(=O)N[C@@H](C)C(=O)N[C@@H](CCCNC(N)=N[N+](=O)[O-])C(=O)NO (H-Leu-Ala-[Arg(NO2)]-{NHOH}),1710,–
CSCCC[C@H](N)C(=O)N[C@@H](CCCNC(=N)N[N+](=O)[O-])C(=O)NO,4200,–
CC(C)[C@H](NC(=O)[C@H](Cc1ccccc1)NC(=O)OC(C)(C)C)C(=O)N[C@@H](CCCNC(=N)N[N+](=O)[O-])C(=O)NO (Boc-Phe-Val-[Arg(NO2)]-{NHOH}),447,33.1
CC(C)[C@H](N)C(=O)N[C@@H](CCCNC(N)=N[N+](=O)[O-])C(=O)NO (H-Val-[Arg(NO2)]-{NHOH}),428,–
CC(C)(C)OC(=O)N1CCC[C@H]1C(=O)N[C@@H](Cc1ccc(O)cc1)C(=O)N[C@@H](CCCNC(=N)N[N+](=O)[O-])C(=O)NO (Boc-Pro-Tyr-[Arg(NO2)]-{NHOH}),4520,436
CC(C)C[C@H](N)C(=O)NCC(=O)N[C@@H](CCCNC(N)=N[N+](=O)[O-])C(=O)NO (H-Leu-Gly-[Arg(NO2)]-{NHOH}),3630,–
N=C(NCCC[C@H](NC(=O)[C@H](Cc1ccc(O)cc1)NC(=O)[C@@H]1CCCN1)C(=O)NO)N[N+](=O)[O-] (H-Pro-Tyr-[Arg(NO2)]-{NHOH}),7590,248
CC(C)C[C@H](NC(=O)OC(C)(C)C)C(=O)N[C@@H](C)C(=O)N[C@@H](CCCNC(N)=N[N+](=O)[O-])C(=O)NO (Boc-Leu-Ala-[Arg(NO2)]-{NHOH}),2900,39.5
CSCC[C@H](NC(=O)OC(C)(C)C)C(=O)N[C@@H](CCCNC(=N)N[N+](=O)[O-])C(=O)NO (Boc-Met-[Arg(NO2)]-{NHOH}),1940,132
